Source: ChEMBL document CHEMBL4359895, “Discovery and biological evaluation of darolutamide derivatives as inhibitors and down-regulators of wild-type AR and the mutants” (Eur J Med Chem, 2019)
Each block holds one compound with its values, some of them ahead of it. The source made the active and inactive calls. The calls are words filed in the database; no cut-off is given here.

Assays:
LNCaP [1] = test: Inhibition of AR protein expression in human LNCAP cells at 5 to 20 uM incubated for 24 hrs by Western blot analysis; type: functional, cell-based
Outline: (§1)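 LNCaP, VCaP and 22Rv1 cells grown in medium with 10% (v/v) FBS. Treated with compounds or DMSO for 24 h. AR-full and AR splice-variant protein then assessed by western blot.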

VCaP [2] = test: Inhibition of AR protein expression in human VCaP cells at 10 to 30 uM incubated for 24 hrs by Western blot analysis; type: functional, cell-based; outline: as §1
LNCaP [3] = test: Inhibition of AR splice variant 7 mutant expression in human LNCAP cells at 5 to 20 uM incubated for 24 hrs by Western blot analysis analysis; type: functional, cell-based; outline: as §1
VCaP [4] = test: Inhibition of AR splice variant 7 mutant expression in human VCaP cells at 10 to 30 uM incubated for 24 hrs by Western blot analysis analysis; type: functional, cell-based; outline: as §1
CWR22R [5] = test: Inhibition of AR splice variant 7 mutant expression in human 22Rv1 cells at 10 to 30 uM incubated for 24 hrs by Western blot analysis analysis; type: functional, cell-based; outline: as §1
LNCaP [6] = test: Inhibition of AR mRNA level in human LNCAP cells at 5 to 20 uM incubated for 24 hrs by qRT-PCR analysis; type: functional, cell-based
Outline: (§2)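 LNCaP, VCaP and 22Rv1 cells treated with DMSO or compounds for 24 h. AR-full and AR-V7 mRNA measured by qRT-PCR and normalised to GAPDH. Mean ± SD, n = 3, compared with DMSO by two-tailed t test.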

VCaP [7] = test: Inhibition of AR mRNA level in human VCaP cells at 10 to 30 uM incubated for 24 hrs by qRT-PCR analysis; type: functional, cell-based; outline: as §2
LNCaP [8] = test: Inhibition of AR splice variant 7 mutant gene expression in human LNCAP cells at 5 to 20 uM incubated for 24 hrs by qRT-PCR analysis; type: functional, cell-based; outline: as §2
VCaP [9] = test: Inhibition of AR splice variant 7 mutant gene expression in human VCaP cells at 10 to 30 uM incubated for 24 hrs by qRT-PCR analysis; type: functional, cell-based; outline: as §2
[10] = target: T1, Androgen receptor (Homo sapiens) (UniProt P10275); test: Inhibition of AR (unknown origin) transfected in human PC3 cells assessed as receptor transactivation at 0.1 to 30 uM incubated for 24 hrs by dual luciferase reporter gene assay; type: cell-based
T1 sequence (whole entry): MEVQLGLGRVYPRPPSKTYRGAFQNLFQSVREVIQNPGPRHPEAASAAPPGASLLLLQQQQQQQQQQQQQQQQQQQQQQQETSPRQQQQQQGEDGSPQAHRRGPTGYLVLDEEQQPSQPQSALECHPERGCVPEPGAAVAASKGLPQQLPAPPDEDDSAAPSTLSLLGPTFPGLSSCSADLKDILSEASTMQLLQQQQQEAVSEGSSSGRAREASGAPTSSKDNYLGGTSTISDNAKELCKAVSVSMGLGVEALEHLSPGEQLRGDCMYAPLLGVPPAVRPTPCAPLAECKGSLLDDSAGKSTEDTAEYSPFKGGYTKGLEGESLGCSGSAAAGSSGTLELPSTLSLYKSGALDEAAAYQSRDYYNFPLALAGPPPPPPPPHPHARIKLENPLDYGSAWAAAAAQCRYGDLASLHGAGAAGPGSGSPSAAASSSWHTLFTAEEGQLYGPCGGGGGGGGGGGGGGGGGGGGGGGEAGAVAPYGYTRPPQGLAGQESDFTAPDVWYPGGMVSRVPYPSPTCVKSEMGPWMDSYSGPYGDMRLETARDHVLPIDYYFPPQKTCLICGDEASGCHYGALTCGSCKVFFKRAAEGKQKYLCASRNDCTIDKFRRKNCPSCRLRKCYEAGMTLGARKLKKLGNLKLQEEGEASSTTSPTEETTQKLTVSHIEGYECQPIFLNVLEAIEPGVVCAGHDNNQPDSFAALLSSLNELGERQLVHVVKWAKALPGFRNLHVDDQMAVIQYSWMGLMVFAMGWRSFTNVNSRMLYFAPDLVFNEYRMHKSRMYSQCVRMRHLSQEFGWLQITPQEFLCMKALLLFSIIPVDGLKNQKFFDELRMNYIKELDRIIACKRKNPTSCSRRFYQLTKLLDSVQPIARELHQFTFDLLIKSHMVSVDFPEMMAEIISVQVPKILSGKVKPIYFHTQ

[11] = Stability of compound in nutrient medium with fetal bovine serum and antibiotic incubated for 6 days by HPLC analysis; conditions: 144 h
LNCaP [12] = test: Induction of androgen receptor splice variant 7 mutant degradation in human LNCAP cells at 30 uM incubated upto 26 hrs in presence of bortezomib/MG132 by Western blot analysis; type: functional, cell-based
[13] = Half life in Sprague-Dawley rat 30 mg/kg, po measured up to 24 hrs by LC-MS/MS analysis; type: ADME, organism-based; conditions: in vivo
Outline: (§3)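 Rats dosed orally at 30 mg/kg, compound formulated in 10% DMA / 90% PEG200. Plasma levels followed over time to build concentration-time curves, from which T1/2, Tmax, Cmax and AUC were derived.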

[14] = Plasma concentration in Sprague-Dawley rat 30 mg/kg, po measured up to 24 hrs by LC-MS/MS analysis; type: ADME, organism-based; outline: as §3
VCaP [15] = test: Antitumor activity against castration-resistant human VCaP cells xenografted in BALB/c mouse assessed as tumor growth inhibition at 30 mg/kg, po administered for 40 days; type: functional; conditions: 960 h, read-out: TGI
Outline: (§4)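 Castration-resistant VCaP xenografts grown in male BALB/c nude mice. Animals dosed once daily for 40 days alongside a vehicle group. Tumor volume tracked over time, with tumor weights taken at end. Reported as tumor growth inhibition, mean ± SEM, N = 8-9 per group.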

VCaP [16] = test: Antitumor activity against castration-resistant human VCaP cells xenografted in BALB/c mouse assessed as tumor growth inhibition at 60 mg/kg, po administered for 40 days; type: functional; conditions: 960 h, read-out: TGI; outline: as §4
[17] = Toxicity in BALB/c mouse xenografted with castration-resistant human VCaP cells assessed as weight loss at 30 to 60 mg/kg, po administered for 40 days; type: organism-based; conditions: in vivo, 960 h
Outline: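 Castration-resistant VCaP xenografts in male BALB/c nude mice. Animals treated once daily for 40 days, with a vehicle group included.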

CWR22R [18] = test: Inhibition of AR splice variant 7 mutant expression in human 22Rv1 cells at 10 to 40 uM incubated for 24 hrs by Western blot analysis analysis; type: functional, cell-based; outline: as §1
LNCaP [19] = test: Inhibition of AR mRNA level in human LNCAP cells at 5 to 30 uM incubated for 24 hrs by qRT-PCR analysis; type: functional, cell-based; outline: as §2
VCaP [20] = test: Inhibition of AR mRNA level in human VCaP cells at 10 to 40 uM incubated for 24 hrs by qRT-PCR analysis; type: functional, cell-based; outline: as §2
CWR22R [21] = test: Inhibition of AR mRNA level in human 22Rv1 cells at 10 to 40 uM incubated for 24 hrs by qRT-PCR analysis; type: functional, cell-based; outline: as §2
LNCaP [22] = test: Inhibition of AR splice variant 7 mutant gene expression in human LNCAP cells at 5 to 30 uM incubated for 24 hrs by qRT-PCR analysis; type: functional, cell-based; outline: as §2
CWR22R [23] = test: Inhibition of AR splice variant 7 mutant gene expression in human 22Rv1 cells at 10 to 40 uM incubated for 24 hrs by qRT-PCR analysis; type: functional, cell-based; outline: as §2

inhibition [10]: Active
Stability [11]: Stable
SMILES: C[C@@H](Cn1ccc(-c2ccc(C#N)c(Cl)c2)n1)Nc1cccc2ncccc12
inhibition (LNCaP [1]): Active
inhibition (VCaP [2]): Active
inhibition (LNCaP [3]): Active
inhibition (VCaP [4]): Active
inhibition (CWR22R [5]): Active
inhibition (LNCaP [6]): Active
inhibition (VCaP [7]): Active
inhibition (LNCaP [8]): Active
inhibition (VCaP [9]): Active

inhibition [10]: Active
half-life [13]: 1.79 h
Cmax [14]: 2.65 µg/mL
Stability [11]: Stable
SMILES: C[C@@H](Cn1ccc(-c2ccc(C#N)c(Cl)c2)n1)Nc1ncnc2nc[nH]c12
inhibition (VCaP [2]): Active
inhibition (VCaP [4]): Active
Activity (LNCaP [12]): inactive
inhibition in vivo at 30 mg/kg (VCaP [15]): 64.7%
inhibition in vivo at 60 mg/kg (VCaP [16]): 77.8%
Activity [17]: Non-Toxic
inhibition (CWR22R [18]): Active
inhibition (LNCaP [19]): Active
inhibition (VCaP [20]): Active
inhibition (CWR22R [21]): Active
inhibition (LNCaP [22]): Active
inhibition (CWR22R [23]): Active
